ChEMBL document CHEMBL5705905, “Pharmacological targeting of kinases MST1 and MST2 augments tissue repair and regeneration” (Sci Transl Med, 2016)
The source made the active and inactive calls. No cut-off for these calls is given here.

Columns and labels:
[1] = target: Serine/threonine-protein kinase PLK2 (Homo sapiens) (UniProt Q9NYY3); test: Inhibition of PLK2 (unknown origin) assessed as remaining activity at 1 uM by Kinome scan method relative to control
[2] = target: Serine/threonine-protein kinase PAK 1 (Homo sapiens) (UniProt Q13153); test: Inhibition of PAK1 (unknown origin) assessed as remaining activity at 1 uM by Kinome scan method relative to control
[3] = target: Tyrosine-protein kinase Fyn (Homo sapiens) (UniProt P06241); test: Inhibition of FYN (unknown origin) assessed as remaining activity at 1 uM by Kinome scan method relative to control
[4] = target: LIM domain kinase 1 (Homo sapiens) (UniProt P53667); test: Inhibition of LIMK1 (unknown origin) assessed as remaining activity at 1 uM by Kinome scan method relative to control
[5] = target: Tyrosine-protein kinase ABL1 (Homo sapiens) (UniProt P00519); test: Inhibition of ABL1 (unknown origin) assessed as remaining activity at 1 uM by Kinome scan method relative to control
In short: (§1)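 Active-site-dependent competition-binding (KINOMEscan) panel of 468 kinases, test compound at 1 μM (from a 10 mM DMSO stock). Read-out is ctrl% = (test signal − positive control signal)/(negative control signal − positive control signal) × 100. DMSO is the negative control (100%) and a control compound is the positive control (0%). Lower ctrl% means tighter binding.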

[6] = target: Serine/threonine-protein kinase MRCK alpha (Homo sapiens) (UniProt Q5VT25); test: Inhibition of MRCKA (unknown origin) assessed as remaining activity at 1 uM by Kinome scan method relative to control
[7] = target: T1, Serine/threonine-protein kinase 3 (Homo sapiens, UniProt Q13188); test: Binding affinity to MST2 (unknown origin) assessed as dissociation constant
T1 sequence (Q13188 whole entry): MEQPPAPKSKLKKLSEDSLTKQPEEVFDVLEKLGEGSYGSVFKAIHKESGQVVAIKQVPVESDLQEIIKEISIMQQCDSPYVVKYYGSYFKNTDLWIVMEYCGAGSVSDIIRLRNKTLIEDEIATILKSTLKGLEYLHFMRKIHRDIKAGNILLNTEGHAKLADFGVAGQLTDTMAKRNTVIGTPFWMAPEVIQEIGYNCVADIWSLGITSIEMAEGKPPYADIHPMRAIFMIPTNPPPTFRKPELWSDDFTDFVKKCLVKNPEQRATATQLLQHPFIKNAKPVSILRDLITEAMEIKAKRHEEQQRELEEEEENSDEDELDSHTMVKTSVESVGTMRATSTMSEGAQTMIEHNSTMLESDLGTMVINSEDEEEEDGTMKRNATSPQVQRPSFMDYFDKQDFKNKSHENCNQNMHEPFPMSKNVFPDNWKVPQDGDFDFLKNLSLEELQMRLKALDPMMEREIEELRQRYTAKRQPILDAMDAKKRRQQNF

[8] = target: Tyrosine-protein kinase FRK (Homo sapiens) (UniProt P42685); test: Inhibition of FRK (unknown origin) assessed as remaining activity at 1 uM by Kinome scan method relative to control
[9] = target: Ribosomal protein S6 kinase alpha-2 (Homo sapiens) (UniProt Q15349); test: Inhibition of C-terminal kinase domain RSK3 (unknown origin) assessed as remaining activity at 1 uM by Kinome scan method relative to control; in short: as §1
[10] = target: cGMP-dependent protein kinase 2 (Homo sapiens) (UniProt Q13237); test: Inhibition of PRKG2 (unknown origin) assessed as remaining activity at 1 uM by Kinome scan method relative to control
[11] = tested on: Phosphatidylinositol 4,5-bisphosphate 3-kinase catalytic subunit alpha isoform (Homo sapiens), P42336 [C420R]; test: Inhibition of PIK3CA C420R mutant (unknown origin) assessed as remaining activity at 1 uM by Kinome scan method relative to control
[12] = target: Calcium-dependent protein kinase 1 (Plasmodium falciparum) (UniProt P62344); test: Inhibition of Plasmodium falciparum CDPK1 assessed as remaining activity at 1 uM by Kinome scan method relative to control
[13] = target: Glycogen synthase kinase-3 beta (Homo sapiens) (UniProt P49841); test: Inhibition of GSK3beta (unknown origin) assessed as remaining activity at 1 uM by Kinome scan method relative to control
[14] = target: Tyrosine-protein kinase ABL2 (Homo sapiens) (UniProt P42684); test: Inhibition of ABL2 (unknown origin) assessed as remaining activity at 1 uM by Kinome scan method relative to control; in short: as §1
[15] = target: Serine/threonine-protein kinase WNK2 (Homo sapiens) (UniProt Q9Y3S1); test: Inhibition of WNK2 (unknown origin) assessed as remaining activity at 1 uM by Kinome scan method relative to control
[16] = target: Ephrin type-A receptor 5 (Homo sapiens) (UniProt P54756); test: Inhibition of EPHA5 (unknown origin) assessed as remaining activity at 1 uM by Kinome scan method relative to control
[17] = target: Ephrin type-B receptor 3 (Homo sapiens) (UniProt P54753); test: Inhibition of EPHB3 (unknown origin) assessed as remaining activity at 1 uM by Kinome scan method relative to control
[18] = target: Tyrosine-protein kinase Lck (Homo sapiens) (UniProt P06239); test: Inhibition of LCK (unknown origin) assessed as remaining activity at 1 uM by Kinome scan method relative to control
[19] = target: Protein kinase C theta type (Homo sapiens) (UniProt Q04759); test: Inhibition of PRKCQ (unknown origin) assessed as remaining activity at 1 uM by Kinome scan method relative to control
[20] = tested on: RAW264.7; test: Inhibition of MST1/2 (unknown origin) in mouse RAW264.7 cells assessed as H2O2 stimulated MST1/2 autophosphorylation level at 1 to 3 uM by immunoblot analysis; assay type: cell-based; conditions: dose 1-3 µM
[21] = target: Wee1-like protein kinase (Homo sapiens) (UniProt P30291); test: Inhibition of WEE1 (unknown origin) assessed as remaining activity at 1 uM by Kinome scan method relative to control
[22] = target: Dual specificity tyrosine-phosphorylation-regulated kinase 1A (Homo sapiens) (UniProt Q13627); test: Inhibition of DYRK1A (unknown origin) assessed as remaining activity at 1 uM by Kinome scan method relative to control
[23] = target: Serine/threonine-protein kinase 32B (Homo sapiens) (UniProt Q9NY57); test: Inhibition of YANK2 (unknown origin) assessed as remaining activity at 1 uM by Kinome scan method relative to control
[24] = tested on: HepG2; test: Inhibition of Flag-tagged MST1 Y101F/D109A mutant (unknown origin) in human HepG2 cells assessed as MOB1 phosphorylation level at 3 uM by immunoblot analysis; assay type: cell-based
[25] = target: Cyclin-dependent kinase 11A (Homo sapiens) (UniProt Q9UQ88); test: Inhibition of CDC2L2 (unknown origin) assessed as remaining activity at 1 uM by Kinome scan method relative to control
In short: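 Active-site-dependent competition-binding profiling (KINOMEscan) at 1 μM against a 468-kinase panel; compound supplied from a 10 mM DMSO stock. Read-out is ctrl% = (test signal − positive control signal)/(negative control signal − positive control signal) × 100. DMSO is the negative control (100%) and a control compound the positive control (0%). Lower ctrl% means tighter binding.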

Sequence of Serine/threonine-protein kinase MRCK alpha (Homo sapiens) (Q5VT25 whole entry): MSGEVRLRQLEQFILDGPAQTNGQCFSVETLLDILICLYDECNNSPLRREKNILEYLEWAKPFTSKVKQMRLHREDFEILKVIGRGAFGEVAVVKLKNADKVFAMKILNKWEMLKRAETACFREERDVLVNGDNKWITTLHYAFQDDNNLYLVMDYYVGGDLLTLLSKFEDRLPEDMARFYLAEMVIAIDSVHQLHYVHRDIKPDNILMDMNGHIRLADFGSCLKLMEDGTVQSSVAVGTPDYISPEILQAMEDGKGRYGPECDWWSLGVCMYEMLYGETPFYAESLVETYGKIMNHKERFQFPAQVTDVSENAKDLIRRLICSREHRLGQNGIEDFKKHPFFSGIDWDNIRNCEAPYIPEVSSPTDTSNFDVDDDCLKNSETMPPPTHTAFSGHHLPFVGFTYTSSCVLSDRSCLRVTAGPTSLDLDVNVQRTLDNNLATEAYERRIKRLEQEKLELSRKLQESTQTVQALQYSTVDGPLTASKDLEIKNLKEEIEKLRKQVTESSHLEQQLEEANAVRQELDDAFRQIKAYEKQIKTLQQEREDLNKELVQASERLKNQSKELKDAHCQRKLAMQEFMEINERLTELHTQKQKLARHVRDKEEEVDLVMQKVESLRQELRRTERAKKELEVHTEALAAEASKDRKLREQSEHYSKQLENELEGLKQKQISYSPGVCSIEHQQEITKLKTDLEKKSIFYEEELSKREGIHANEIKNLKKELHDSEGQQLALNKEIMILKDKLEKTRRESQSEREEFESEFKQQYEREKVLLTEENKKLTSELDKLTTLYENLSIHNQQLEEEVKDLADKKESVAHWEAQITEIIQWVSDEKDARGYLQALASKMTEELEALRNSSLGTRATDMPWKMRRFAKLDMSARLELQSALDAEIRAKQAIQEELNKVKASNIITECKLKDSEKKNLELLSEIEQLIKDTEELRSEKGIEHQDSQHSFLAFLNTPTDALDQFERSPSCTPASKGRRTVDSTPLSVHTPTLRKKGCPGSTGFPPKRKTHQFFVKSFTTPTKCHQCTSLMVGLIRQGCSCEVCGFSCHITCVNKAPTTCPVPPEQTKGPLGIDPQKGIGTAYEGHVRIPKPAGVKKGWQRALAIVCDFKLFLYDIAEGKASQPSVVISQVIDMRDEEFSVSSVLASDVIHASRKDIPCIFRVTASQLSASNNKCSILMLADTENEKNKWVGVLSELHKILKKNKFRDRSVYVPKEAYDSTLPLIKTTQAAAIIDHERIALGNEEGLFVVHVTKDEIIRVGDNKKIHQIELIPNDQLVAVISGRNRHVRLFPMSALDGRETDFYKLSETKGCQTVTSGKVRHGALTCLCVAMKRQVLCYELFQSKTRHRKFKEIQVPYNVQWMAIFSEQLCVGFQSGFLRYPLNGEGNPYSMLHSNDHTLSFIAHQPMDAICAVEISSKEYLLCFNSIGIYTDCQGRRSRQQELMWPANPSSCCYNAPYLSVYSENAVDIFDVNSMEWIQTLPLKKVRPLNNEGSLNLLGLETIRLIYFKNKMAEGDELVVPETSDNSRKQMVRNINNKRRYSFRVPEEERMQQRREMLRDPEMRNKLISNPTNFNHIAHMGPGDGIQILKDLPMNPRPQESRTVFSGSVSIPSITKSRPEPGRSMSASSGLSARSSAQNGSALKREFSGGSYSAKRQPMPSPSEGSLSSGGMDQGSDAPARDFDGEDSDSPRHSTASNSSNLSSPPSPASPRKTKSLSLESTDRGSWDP
Sequence of Calcium-dependent protein kinase 1 (Plasmodium falciparum) (P62344 2-524 limits assumed): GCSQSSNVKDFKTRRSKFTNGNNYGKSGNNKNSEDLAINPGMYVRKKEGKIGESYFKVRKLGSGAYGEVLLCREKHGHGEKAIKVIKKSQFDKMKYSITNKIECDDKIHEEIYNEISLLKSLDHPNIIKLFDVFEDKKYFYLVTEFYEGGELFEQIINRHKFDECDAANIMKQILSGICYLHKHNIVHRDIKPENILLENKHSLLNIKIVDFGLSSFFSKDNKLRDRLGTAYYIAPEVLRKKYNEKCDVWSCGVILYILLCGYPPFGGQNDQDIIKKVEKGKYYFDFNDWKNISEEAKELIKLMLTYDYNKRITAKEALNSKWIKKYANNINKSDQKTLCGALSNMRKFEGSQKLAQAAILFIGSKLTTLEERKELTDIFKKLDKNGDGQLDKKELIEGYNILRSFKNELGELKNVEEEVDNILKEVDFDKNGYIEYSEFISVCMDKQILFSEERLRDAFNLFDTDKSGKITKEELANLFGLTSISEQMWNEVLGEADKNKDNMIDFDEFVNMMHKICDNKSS
Sequence of Serine/threonine-protein kinase PLK2 (Homo sapiens) (Q9NYY3 whole entry, looked up): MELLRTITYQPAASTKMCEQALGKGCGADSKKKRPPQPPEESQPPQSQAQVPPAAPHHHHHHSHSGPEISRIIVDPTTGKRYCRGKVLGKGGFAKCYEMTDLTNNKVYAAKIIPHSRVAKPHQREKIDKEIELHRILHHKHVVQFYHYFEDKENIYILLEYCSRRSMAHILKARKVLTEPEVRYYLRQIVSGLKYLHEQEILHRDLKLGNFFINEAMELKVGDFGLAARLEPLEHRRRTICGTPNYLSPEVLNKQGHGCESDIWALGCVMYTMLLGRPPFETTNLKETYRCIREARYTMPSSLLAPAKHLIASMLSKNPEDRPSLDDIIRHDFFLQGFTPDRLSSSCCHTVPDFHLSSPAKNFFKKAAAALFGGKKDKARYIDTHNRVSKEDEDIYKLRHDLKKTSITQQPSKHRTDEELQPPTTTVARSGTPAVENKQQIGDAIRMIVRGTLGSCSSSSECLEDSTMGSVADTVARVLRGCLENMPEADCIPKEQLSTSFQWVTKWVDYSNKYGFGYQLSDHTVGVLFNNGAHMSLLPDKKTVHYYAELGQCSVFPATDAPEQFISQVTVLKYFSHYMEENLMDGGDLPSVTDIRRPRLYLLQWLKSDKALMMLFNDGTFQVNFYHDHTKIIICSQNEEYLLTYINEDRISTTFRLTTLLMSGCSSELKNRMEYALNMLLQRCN
Sequence of Tyrosine-protein kinase ABL2 (Homo sapiens) (P42684 whole entry): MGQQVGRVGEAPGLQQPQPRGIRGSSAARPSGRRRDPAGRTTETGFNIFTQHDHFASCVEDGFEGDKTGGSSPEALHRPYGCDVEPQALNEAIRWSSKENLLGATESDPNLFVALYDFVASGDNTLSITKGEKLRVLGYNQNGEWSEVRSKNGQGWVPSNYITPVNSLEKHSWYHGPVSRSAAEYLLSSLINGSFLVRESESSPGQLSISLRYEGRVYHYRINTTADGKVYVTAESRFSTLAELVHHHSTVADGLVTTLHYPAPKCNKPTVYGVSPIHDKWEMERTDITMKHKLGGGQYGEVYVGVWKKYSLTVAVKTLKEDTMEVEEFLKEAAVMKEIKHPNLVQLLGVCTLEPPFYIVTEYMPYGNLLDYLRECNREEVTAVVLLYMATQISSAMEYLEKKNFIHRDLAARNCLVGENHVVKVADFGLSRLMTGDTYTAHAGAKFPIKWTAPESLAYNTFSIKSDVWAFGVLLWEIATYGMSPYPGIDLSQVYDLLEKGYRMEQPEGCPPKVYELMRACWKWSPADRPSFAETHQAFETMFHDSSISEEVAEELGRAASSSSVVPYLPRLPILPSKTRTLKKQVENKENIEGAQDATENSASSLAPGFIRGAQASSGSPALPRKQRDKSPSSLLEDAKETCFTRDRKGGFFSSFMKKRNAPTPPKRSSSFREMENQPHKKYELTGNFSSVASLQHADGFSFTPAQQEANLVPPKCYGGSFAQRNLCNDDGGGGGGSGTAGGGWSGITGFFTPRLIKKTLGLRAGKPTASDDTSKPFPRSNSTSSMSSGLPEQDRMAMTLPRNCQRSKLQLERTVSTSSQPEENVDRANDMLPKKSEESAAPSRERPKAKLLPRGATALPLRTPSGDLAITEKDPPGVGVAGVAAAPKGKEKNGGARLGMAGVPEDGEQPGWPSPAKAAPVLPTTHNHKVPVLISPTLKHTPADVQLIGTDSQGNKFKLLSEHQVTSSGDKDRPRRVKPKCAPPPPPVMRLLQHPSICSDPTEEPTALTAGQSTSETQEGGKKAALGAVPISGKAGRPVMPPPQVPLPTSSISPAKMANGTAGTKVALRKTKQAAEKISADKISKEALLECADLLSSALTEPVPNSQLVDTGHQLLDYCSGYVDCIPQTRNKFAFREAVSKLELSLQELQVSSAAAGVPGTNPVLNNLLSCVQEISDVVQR
Sequence of Glycogen synthase kinase-3 beta (Homo sapiens) (P49841 whole entry, looked up): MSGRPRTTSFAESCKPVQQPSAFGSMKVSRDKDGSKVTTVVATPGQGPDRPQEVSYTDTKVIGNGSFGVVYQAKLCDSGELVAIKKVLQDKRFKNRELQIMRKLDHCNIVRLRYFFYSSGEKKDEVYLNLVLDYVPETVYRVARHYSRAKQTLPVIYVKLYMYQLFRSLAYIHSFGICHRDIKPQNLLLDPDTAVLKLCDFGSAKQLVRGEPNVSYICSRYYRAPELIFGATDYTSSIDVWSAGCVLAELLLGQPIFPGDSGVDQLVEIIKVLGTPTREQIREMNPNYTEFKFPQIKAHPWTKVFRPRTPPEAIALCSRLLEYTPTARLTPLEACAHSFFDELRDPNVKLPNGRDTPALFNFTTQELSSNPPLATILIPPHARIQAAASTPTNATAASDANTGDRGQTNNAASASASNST
Sequence of Serine/threonine-protein kinase PAK 1 (Homo sapiens) (Q13153 whole entry): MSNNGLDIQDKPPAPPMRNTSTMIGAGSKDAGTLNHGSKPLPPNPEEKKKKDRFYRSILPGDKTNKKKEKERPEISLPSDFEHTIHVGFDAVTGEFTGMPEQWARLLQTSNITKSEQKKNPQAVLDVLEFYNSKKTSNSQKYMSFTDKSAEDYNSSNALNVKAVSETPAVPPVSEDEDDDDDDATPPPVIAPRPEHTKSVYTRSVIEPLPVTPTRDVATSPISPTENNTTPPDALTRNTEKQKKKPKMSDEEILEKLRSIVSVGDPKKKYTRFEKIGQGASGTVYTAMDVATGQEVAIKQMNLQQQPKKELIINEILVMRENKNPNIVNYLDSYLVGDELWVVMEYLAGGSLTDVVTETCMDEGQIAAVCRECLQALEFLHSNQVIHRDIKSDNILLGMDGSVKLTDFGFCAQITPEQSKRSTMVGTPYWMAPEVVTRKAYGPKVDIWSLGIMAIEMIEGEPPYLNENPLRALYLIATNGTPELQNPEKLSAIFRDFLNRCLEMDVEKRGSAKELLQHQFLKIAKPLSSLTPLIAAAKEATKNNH

CN1C(=O)c2sccc2N(C)c2nc(Nc3ccc(S(N)(=O)=O)cc3)ncc21
Activity [1]: 42%
Activity [2]: 100%
Activity [3]: 100%
Activity [4]: 96%
Activity [5]: 21%
Activity [6]: 76%
Kd [7]: 11 nM
Activity [8]: 100%
Activity [9]: 92%
Activity [10]: 95%
Activity [11]: 96%
Activity [12]: 100%
Activity [13]: 100%
Activity [14]: 96%
Activity [15]: 78%
Activity [16]: 100%
Activity [17]: 95%
Activity [18]: 100%
Activity [19]: 99%
inhibition [20]: Active
Activity [21]: 100%
Activity [22]: 81%
Activity [23]: 100%
inhibition [24]: Active
Activity [25]: 97%
